Test system: MS2 coat protein
Test: apparent Kd, MS2 coat protein; higher = weaker binding; RNA-MaP array
Outline: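 Apparent Kd values come from the median of binding-curve fits to single clusters. To obtain them, designed RNAs transcribed on an Illumina sequencing chip from sequenced DNA templates were incubated at room temperature with fluorescently labeled MS2 coat protein at 1.5 nM to 3 μM, with or without input ligand, for 0.8–1.5 h at the lowest and 10–20 min at the highest concentrations. Designs measured on fewer than 10 clusters were excluded.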

[1] = designed as: OFF switch for flavin mononucleotide, no ligand
[2] = ligand present: flavin mononucleotide, designed as: OFF switch for flavin mononucleotide
[3] = designed as: ON switch for tryptophan, no ligand
[4] = ligand present: tryptophan, designed as: ON switch for tryptophan
[5] = designed as: ON switch for flavin mononucleotide, no ligand
[6] = ligand present: flavin mononucleotide, designed as: ON switch for flavin mononucleotide
[7] = designed as: OFF switch for theophylline, no ligand
[8] = ligand present: theophylline, designed as: OFF switch for theophylline

Sequence | apparent Kd [1] | apparent Kd [2] | apparent Kd [5] | apparent Kd [6] | further results
AGAGUGAGAGGAUAUUUUGGCGUAGACAUGAGGAUCACCCAUGUGUCGUGGGCACUGCUGAAAGAAGGCUCAGCUC | 29.3 nM | 25.3 nM |  |  | 
AGCUCGGCAGGAUAUACAUGAGGAUCACCCAUGUUUGCAGGCGCGCCGGUAGACUUUUGUAGAAGGGCCGUAUA | 44.8 nM | 113 nM |  |  | 
AGGAAGACGAUGGAUACCAGACAACCAGGGAACAUGAGGAUCACCCAUGUGAUUGAAAGGGUCCCUUGGCAGCCAGAAGCCGUUG |  |  |  |  | apparent Kd (designed as: ON switch for theophylline, no ligand): 88.3 nM; apparent Kd (ligand present: theophylline, designed as: ON switch for theophylline): 119 nM
AGGGACAUGAGGAUCACCCAUGUUGAAACUCGAGGACCGGUACGGCCGCCACUCGUAUAAUCGAUGUCCAUUUGGGAUUCCGGCU |  |  |  |  | apparent Kd [3]: 25.3 nM; apparent Kd [4]: 24.2 nM
AGUCCCAGGGAGAAGGACAUGAUCACAUGAGGAUCACCCAUGUGAGCCAUUUUAUGUAGGGACGUGUAGGAUAUCCGGACAUGG | 6.27 nM | 6.11 nM |  |  | 
AGUCGUUAACGGCGCAACACAUGAGGAUCACCCAUGUGCUAUGAGGAUAUCCGGGUGUACAAGCCGGAGAAGGCAUCGUUCUUU |  |  | 10.6 nM | 9.55 nM | 
AGUUGACCAAGAGGAUAUGCCCUGUCUUUAUGUACAUGCAGAACAUGAGGAUCACCCAUGUGACGGCAGAAGGCUUAGCCGGUG | 6.77 nM | 7.12 nM |  |  | 
AGUUGUGGAAAGAAGGCGUGACGAGGUAAAUAUCCAACAUGAGGAUCACCCAUGUUUCUUGCCUACGAGGAUAUUUGUGCUAUC |  |  | 14 nM | 12.2 nM | 
AUAAACCUAGGAUAUACCAGGACGAUUCAACAAGAAAACGAACAUGAGGAUCACCCAUGUAGAAGGAGGGAAAG | 20.5 nM | 25.3 nM |  |  | 
AUAAUCCCUGUUCAGAGACAUGAGGAUCACCCAUGUUUAACGAGAAGGUGAGUGCGACGGCGUCUCAAGGAUAUCGACGUGACC | 9.05 nM | 10.4 nM |  |  | 
AUACGUGCAGGAUAUUAUUCGAGCCACAUGAGGAUCACCCAUGUUAAUUCUUCAUGUAUCUAAGAAGGGCAGUGAA | 9.07 nM | 9.67 nM |  |  | 
AUCGAUUUUAUAGGAUAUCGCACAUGAGGAUCACCCAUGUGCCCGACAGACUUAAAGCUCAAUCGCGAGAAGGAUAGAACAGGG | 8.63 nM | 8.02 nM |  |  | 
AUGUAACGUGAGAAGGUGUUGAAAUAAGUUCCAUAAAUCUUACAUGAGGAUCACCCAUGUUUAUACAAGGAUAUCAUUAAUUAU |  |  | 16.8 nM | 12.9 nM | 
AUUAACAUGAGGAUCACCCAUGUGGCCCACCGAGGACCGGUACGGCCGCCACUCGUCGGAAAGGCUAAAUUUAUGAAGUCCAAAA |  |  |  |  | apparent Kd [3]: 18.7 nM; apparent Kd [4]: 16.1 nM
AUUAACUCAGCAGGAUAUCUCAGCGGACGUUGCAGAGAAGGGCUAUGCCUAUGUAGGCAACUCACAUGAGGAUCACCCAUGUAA |  |  | 38.8 nM | 19.1 nM | 
AUUAGCAAGUCAUAGGAUAUGAAGCCACUUACAUGAGGAUCACCCAUGUAAUUCCGGGUCCCGCCUCAGAAGGAUGACGUAAUAGG |  |  | 17.1 nM | 7.12 nM | 
CAAAUAGACCACGAUACCAGAACACAAGGAGUAAUAUCAAACAUGAGGAUCACCCAUGUCUUCCCUUGGCAGCGUAGCACGGAGU |  |  |  |  | apparent Kd [7]: 11.7 nM; apparent Kd [8]: 13.3 nM
CAAGGGAAAGUCAGGAUAUGCACAACCGACCGUUUGCAGAAGGGACAUGAGGAUCACCCAUGUGUGGAACUGUU | 9.02 nM | 21.4 nM |  |  | 
CACAUUCCUUAGAAGGCUACGAAUUUAGCGCGUAGAGGAUAUAAGGGAUACAUGAGGAUCACCCAUGUGAUAUAUCUUCUGAAA | 20.8 nM | 24.1 nM |  |  | 
CACGAACAUGAGGAUCACCCAUGUCAGGAUAUCGUGCUAAUCCCAUAAUCGGCGCGCACGAGAAGGGACCAGGG | 12.7 nM | 19.6 nM |  |  | 
CAGCCGGCCUAGAAGGUCGAAAUCCAAAUCGUCGAAGGAUAUAGGUCCAGAAAACAAUUACAUGAGGAUCACCCAUGUAUCCUG |  |  | 21.5 nM | 14.2 nM | 
CAGUGAGCCAAGAAGGUUGCUGACGAUAGUGGCAAAGGAUAUUGAGGGCGCAAUCAUUUACAUGAGGAUCACCCAUGUUCUUAC |  |  | 35.4 nM | 17.5 nM | 
CAUAAACCCUAGAAGGGCGCAUUAUGUAGAUUCGCAGGAUAUAGGAACGGGAUCGUGUAUACAACAUGAGGAUCACCCAUGUCA |  |  | 15.4 nM | 14.4 nM | 
CCAUAAGACGAGAAGGGCUGCCAACUAGGUAGAGCAGGAUAUCGUCUUACUCGUCAUGGCAAAACAUGAGGAUCACCCAUGUAU | 8.16 nM | 7.82 nM |  |  | 
CCCGACGAGCCUGAGAUUAAGUAAGCGGAUACCAGAGAUAGGUAGCUCCCUUGGCAGCCGUGGACAUGAGGAUCACCCAUGUCAC |  |  |  |  | apparent Kd [7]: 11.1 nM; apparent Kd [8]: 11.2 nM
CCCGUGCUGCGAGGAUAUGUGUAGGAUGUUUCCACAGAAGGCGCUGGAGACAUGAGGAUCACCCAUGUGAACCCACGUACGACA |  |  | 24.9 nM | 19.9 nM | 
CCGUUUCGGACAAGCAACACAUGAGGAUCACCCAUGUCAAUCUAGGAUAUCAUAAGGAUAUAACGUGAGAAGGAGAGCGACAGG | 33.2 nM | 24.4 nM |  |  | 

Sequence | apparent Kd [1] | apparent Kd [2] | apparent Kd [5] | apparent Kd [6] | further results
CCGUUUGAUCAGAAGGAACCAGUCGAACCAUGUGACAGACAUGAGGAUCACCCAUGUUCGCGCGGUUAGGAUAUGACAGCUCAG | 13.2 nM | 64.5 nM |  |  | 
CCUAACUGAGGAUAUGACAACUGGCACAUGAGGAUCACCCAUGUAGACUCAUUCGAGUUAUCAGAAGGCAGAAUAU | 10.7 nM | 18.8 nM |  |  | 
CCUCAAAGACAGAAGGAAGGUCCGCUACUAGCAGUAACAACAUGAGGAUCACCCAUGUCAAUACCUUAGGAUAUGUAAGAACGC |  |  | 71.2 nM | 16.5 nM | 
CCUCACAUGAGGAUCACCCAUGUCUUUACACGAGGACCGGUACGGCCGCCACUCGUUCACAAAACAACCAGAAGUGAUGCCUACA |  |  |  |  | apparent Kd [3]: 140 nM; apparent Kd [4]: 169 nM
CCUCACGGACUCUCCACAUGAGGAUCACCCAUGUAAGCCGCGAAGGAUAUGAACGUCUCUCCGGGUCAGAAGGUCGCCGGUCCU | 8.78 nM | 9.71 nM |  |  | 
CCUCGAUUUUGAUACCGAUAUGUCUUUGAUACCAGCGCCAUAGUACGCCCUUGGCAGCAAGAAACAUGAGGAUCACCCAUGUUAA |  |  |  |  | apparent Kd [7]: 16.7 nM; apparent Kd [8]: 49.8 nM
CCUGAGGUUAUAGGAUAUAGGCUAGAGAGGUACGAUUCUUUAUGAACAUGAGGAUCACCCAUGUCCUAGAAGGAUACUUAGUAG |  |  | 58.1 nM | 112 nM | 
CCUUCGUCGAAUGUGUAACAUGAGGAUCACCCAUGUAGUCUGGAGGAUAUCUAACACAGCUGAAAAGAGAAGGCCAGGUCUGCA | 26 nM | 48.6 nM |  |  | 
CGAAGUAGUAGAGGAUAUGCUAGAGAUGGUUCUGCAGAAGGCUACCCUCUUGAUUAUAUUACAUGAGGAUCACCCAUGUUGGUU | 10.7 nM | 10.2 nM |  |  | 
CGAUGGGUAACAGGAUAUGAAUGGAAACCUCCAGUGUUGAGCACUUACAUGAGGAUCACCCAUGUUCAGAAGGGUUUGUGAUUG |  |  | 38.9 nM | 59.9 nM | 
CGAUUACUGCAGAAGGGAGGGCCACAAAACAUGAGGAUCACCCAUGUAGAACUGAACGGGACUCCUCAGGAUAUGCGCCGAGAU |  |  | 28.7 nM | 11.8 nM | 
CGCCACACAUGAUAAUCAUAACAUGAGGAUCACCCAUGUCAUAGAAGGUGCAUAUUUUAGAAUCGCAAGGAUAUAUGGACAAUU | 16.2 nM | 18.7 nM |  |  | 
CGCCUACAUGAGGAUCACCCAUGUGAUGUUACGGUAGGAUAUAGAGCUGAGCCACUCUGCCUAGAAGGACCUAUAC |  |  | 68.8 nM | 37.3 nM | 
CGGUGUGCAGAGGAUAUCGGCGUUUUCUCACAUCGAGAAGGCUGCACAUGAGGAUCACCCAUGUAUCUUUAGGA | 58.6 nM | 189 nM |  |  | 
CGUAUGUGAGGAUAUCCGAAACUAUUUACCAAAUUAUAAGUGGAGAAGGCACAUGAGGAUCACCCAUGUGAUGG | 11.5 nM | 24.6 nM |  |  | 
CUCACUAAGCUUUAGGAUAUAGACACUGGCACAUGAGGAUCACCCAUGUUCAACAAGGCGGAUAACUAGAAGGAAAGUAACCUUUU |  |  | 11.9 nM | 9.64 nM | 
CUGACGUAACAUGAGGAUCACCCAUGUUUGGCGCUAUAGCAACAGGAUAUUCCGCUCACGGAGCUGAAGAAGGGUUACAGUCAC |  |  | 14 nM | 8.37 nM | 
CUGAGCCUGUGUGUACAUGAGGAUCACCCAUGUUCGAUAGGGUAGGAUAUCGCAGUUUCUUGAGCCGAGAAGGACCCUAAUGGA | 16.5 nM | 30.1 nM |  |  | 
CUGGGCCAAUAGAAGGGCGGGAGCGCAGGUGAUCAAACCUAUUACAUGAGGAUCACCCAUGUAACGCAGGAUAUAUCGGUUUUA | 25.4 nM | 48 nM |  |  | 
CUUUAUACAUGAGGAUAUUGGAAAACCGGCGUACAAGAAGGCAUGACAUGAGGAUCACCCAUGUAAAGAUAAAGACAAAGCUAA |  |  | 22.7 nM | 10.3 nM | 
GAAACAUUAGAAGGAUAUGAUACGAACACCGGGUACAUGAGGAUCACCCAUGUUCAGAAAUAAUAUCAGAAGGUCAGCAACAAA |  |  | 985 nM | 418 nM | 
GAAGAAAAGUGAGGAUAUGGCAACCAGAUGACGCAAACAAUAAAACAUGAGGAUCACCCAUGUACCCAGAAGGCACCAAACAAA |  |  | 15.2 nM | 9.48 nM | 
GAAUAGGAUCAGAAGGAGCUCCAACGGUGACAUGAGGAUCACCCAUGUACUAAACUACAGAAAAGCUAGGAUAUGAAUAAUAGG |  |  | 27.7 nM | 25.4 nM | 
GACAAUAAUUCAACAAUCAAAAUAGUGGGACGAGGACCGGUACGGCCGCCACUCGCUGAAGCACAUGAGGAUCACCCAUGUCUAA |  |  |  |  | apparent Kd (designed as: OFF switch for tryptophan, no ligand): 17.2 nM; apparent Kd (ligand present: tryptophan, designed as: OFF switch for tryptophan): 17.8 nM
GACCCUACGGAGAAGGCACCUACAUGAGGAUCACCCAUGUUUGAUCGUUUGCCGGACGGCUUACGUGAGGAUAUCCAGGUACAG |  |  | 14.8 nM | 7.2 nM | 
GACUAAUAGGAGAAGGGACAAUCUACAAUCGCGUCAGGAUAUCCGACAUGAGGAUCACCCAUGUAGAGAAGGGCGCAGCCCGGC |  |  | 24.3 nM | 18.3 nM | 
GAUCUGGCGGUGAGGAUAUAUAUCAAAUGCAAGGCAUAGAAGGCACAUGAGGAUCACCCAUGUCUGCACCAGGG | 14 nM | 15.6 nM |  |  | 

From the EternaBench riboswitch data
